# Active and inactive are the calls of the source. The calls are words filed in the database; no cut-off is given here.
# Assays:
# [1] = test system: RAW264.7; assay: Modulation of M2 polarization in mouse RAW264.7 cells assessed as change in Arg1 mRNA expression at 300 nM measured after 24 hrs by qRT-PCR analysis relative to control; assay type: functional
# Outline: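 RAW264.7 cells (DMEM, 10% FBS) given 300 nM compound for 24 h; IL-4 20 ng/ml as positive control. Arg1 mRNA measured by qRT-PCR; fold change = expression in dosed group / expression in untreated control.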
# [2] = test system: Mus musculus; assay: Antiinflammatory activity in C57BL/6J mouse model of MOG (35 to 55 residues)/pertussis toxin/complete Freund's adjuvant-induced experimental allergic encephalomyelitis assessed as reduction in development of clinical symptoms at 200 mg/kg, ig administered daily starting from 7 days post-immunization up to 26 days; assay type: functional, organism-based
# Outline: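 MOG35-55/CFA EAE mice received daily saline vehicle, 100 or 200 mg/kg drug, or dexamethasone 10 mg/kg from day 7 post-immunisation. Clinical signs were scored on a 0-5 scale (e.g. 3 = complete bilateral hind limb paralysis, 5 = death). Mean scores used n=5.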
# [3] = test system: Mus musculus; assay: Antiinflammatory activity in C57BL/6J mouse model of MOG (35 to 55 residues)/pertussis toxin/complete Freund's adjuvant-induced experimental allergic encephalomyelitis assessed as reduction in infiltration in spinal cord at 200 mg/kg, ig administered daily starting from 7 days post-immunization measured after 14 days post-immunization by H and E staining based microscopic analysis; assay type: functional, organism-based
# Outline: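 EAE mice dosed daily in saline from day 7 were perfused with PBS and fixed in 4% PFA on day 14; spinal cords were taken. For LFB, frozen OCT sections sat 3 h in 0.1% Luxol Fast Blue at 56-60°C, were differentiated in 0.05% lithium carbonate for 10-12 s, cleared in 70% ethanol, dehydrated and mounted. For H&E, paraffin sections were stained to assess inflammation.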
# [4] = Tmax in Sprague-Dawley rat at 10 mg/kg, iv administered as single dose by LC/MS analysis; assay type: ADME, organism-based; details: in vivo
# Outline: (§1)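 Single dose in rats; venous blood (100 µL) drawn at 0, 0.5, 1, 2, 4, 8 and 12 h, plasma separated by centrifugation and held at -20 °C. Compound measured by LC/MS; Cmax, Tmax, t1/2 and AUC derived from the concentration–time data.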
# [5] = test system: BMDM; assay: Modulation of M2 polarization in C57BL/6J mouse BMDM cells assessed as up regulation of YM1 expression at 300 nM measured after 4 to 24 hrs by Western blot analysis; assay type: functional, cell-based
# Outline: (§2)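 BMDMs lysed in pH 7.6 buffer with 1% Triton X-100, phosphatase inhibitor and 1 mM PMSF. Proteins separated by SDS-PAGE, blotted to PVDF and probed with anti-Arg-1, anti-Ym1 or anti-TNF-α, then ECL detection; GAPDH as loading control.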
# [6] = test system: BMDM; assay: Antiinflammatory activity in LPS-induced C57BL/6J mouse BMDM cells assessed as suppression of M1 macrophage-stimulated CD4 positive T-cell proliferation at 300 nM preincubated for 48 hrs followed by CD4 positive T-cell addition and measured after 72 hrs by CFSE dye based FACS analysis; assay type: functional
# Outline: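 BMDMs given 300 nM compound with 50 ng/ml LPS for 48 h on day 5 of differentiation; drug removed day 7. Cells then cocultured 1:1 with CFSE-labelled negatively selected naïve CD4+ T cells plus 500 ng/ml anti-CD3 and 500 ng/ml anti-CD28. T-cell proliferation (CFSE MFI, % proliferated) read by flow cytometry after 72 h. Mean ± SEM, at least three independent experiments.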
# [7] = test system: RAW264.7; assay: Inhibition of M1 polarization in mouse RAW264.7 cells assessed as down regulation of TNFSF15 mRNA expression at 300 nM measured after 24 hrs by qRT-PCR analysis; assay type: functional, cell-based
# [8] = test system: BMDM; assay: Inhibition of LPS-induced M1 polarization in C57BL/6J mouse BMDM cells assessed as down regulation of CD86 expression measured after 24 hrs by FACS analysis; assay type: functional, cell-based
# Outline: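 BMDMs pretreated with 50 ng/ml LPS for 24 h, then given compound (300 nM, or a range of concentrations) for 24 h. Stained for F4/80 and CD86; % CD86+F4/80+ cells read by flow cytometry. Mean ± SEM, at least three independent experiments.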
# [9] = test system: RAW264.7; assay: Modulation of M2 polarization in mouse RAW264.7 cells assessed as up regulation of IL13RA1 mRNA expression at 300 nM measured after 24 hrs by qRT-PCR analysis; assay type: functional, cell-based
# [10] = test system: Mus musculus; assay: Inhibition of M1 polarization in C57BL/6J mouse model of MOG (35 to 55 residues)/pertussis toxin/complete Freund's adjuvant-induced experimental allergic encephalomyelitis assessed as CD86 level in CNS at 200 mg/kg, ig administered daily starting from 7 days post-immunization measured after 13 to 19 days post-immunization by flow cytometry analysis (reference value: 26.3%); assay type: functional; set-up: scale not given: the % may be the effect or the level left
# Outline: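 MOG35-55/CFA EAE mice were dosed daily in saline from day 7 and sampled between days 13 and 19. Cells came from spleen and dLN by mechanical dissociation and from CNS by collagenase IV/Percoll. They were stained for F4/80 with CD206 (M2) or CD86 (M1), and each was read by flow cytometry as a percentage of total F4/80+ macrophages.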
# [11] = test system: BMDM; assay: Modulation of M2 polarization in C57BL/6J mouse BMDM cells assessed as up regulation of Arg1 mRNA expression at 300 nM measured after 24 hrs by qRT-PCR analysis; assay type: functional, cell-based
# Outline: (§3)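 BMDMs treated 24 h with 300 nM compound at 37 °C, 5% CO2. Trizol RNA extraction, then qRT-PCR for Arg1, Mrc1 and Fizz1 mRNA. Mean ± SEM.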
# [12] = test system: RAW264.7; assay: Inhibition of M1 polarization in mouse RAW264.7 cells assessed as down regulation of CD80 mRNA expression at 300 nM measured after 24 hrs by qRT-PCR analysis; assay type: functional, cell-based
# [13] = test system: BMDM; assay: Modulation of M1 polarization in C57BL/6J mouse BMDM cells assessed as up regulation of TNFalpha expression at 300 nM measured after 4 to 24 hrs by Western blot analysis; assay type: cell-based; details: 0.3 µM; outline: as §2
# [14] = AUC (0 to t) in Sprague-Dawley rat at 50 mg/kg, po administered as single dose via gavage by LC/MS analysis; assay type: ADME, organism-based; details: in vivo; outline: as §1
# [15] = AUC (0 to infinity) in Sprague-Dawley rat at 10 mg/kg, iv administered as single dose by LC/MS analysis; assay type: ADME, organism-based; set-up: dose 10 mg/kg, time infinity, route intravenous; details: in vivo; outline: as §1
# [16] = test system: RAW264.7; assay: Modulation of M2 polarization in mouse RAW264.7 cells assessed as up regulation of CCR2 mRNA expression at 300 nM measured after 24 hrs by qRT-PCR analysis; assay type: functional, cell-based
# [17] = Half life in Sprague-Dawley rat at 50 mg/kg, po administered as single dose via gavage by LC/MS analysis; assay type: ADME, organism-based; details: in vivo; outline: as §1
# [18] = AUC (0 to t) in Sprague-Dawley rat at 10 mg/kg, iv administered as single dose by LC/MS analysis; assay type: ADME, organism-based; details: in vivo; outline: as §1
# [19] = test system: RAW264.7; assay: Inhibition of M1 polarization in mouse RAW264.7 cells assessed as down regulation of IL6 mRNA expression at 300 nM measured after 24 hrs by qRT-PCR analysis; assay type: functional, cell-based
# [20] = Cmax in Sprague-Dawley rat at 50 mg/kg, po administered as single dose via gavage by LC/MS analysis; assay type: ADME, organism-based; set-up: dose 50 mg/kg, route oral; details: in vivo; outline: as §1
# [21] = Ratio of AUC (0 to t) to AUC (0 to infinity) in Sprague-Dawley rat at 10 mg/kg, iv administered as single dose […]; assay type: ADME, organism-based; details: in vivo
# [22] = test system: BMDM; assay: Modulation of M2 polarization in C57BL/6J mouse BMDM cells assessed as up regulation of Mrc1 mRNA expression at 300 nM measured after 24 hrs by qRT-PCR analysis; assay type: functional, cell-based; outline: as §3
structure (smiles),measurement,setting,value
Cl.Cn1ncc(Cl)c1-c1ccc(C(=O)N[C@@H]2CNCC[C@H]2c2cccc(F)c2)cc1,fold change (FC),[1],13.97
same,Activity,[2],Active
same,Activity,[3],Active
same,Tmax,[4],4.98 min
same,Activity,[5],Active
same,Activity,[6],Active
same,inhibition,[7],Active
same,inhibition,[8],Dose-dependent effect
same,Activity,[9],Active
same,Activity,[10],16.6%
same,Activity,[11],Active
same,inhibition,[12],Active
same,Activity,[13],Non-Toxic
same,AUC(0-t),[14],4670 ng·h/mL
same,AUC(0-inf),[15],1870 ng·h/mL
same,Activity,[16],Active
same,half-life,[17],7.77 h
same,AUC(0-t),[18],1840 ng·h/mL
same,inhibition,[19],Active
same,Cmax,[20],313 ng/mL
same,Ratio AUC,[21],98.75%
same,Activity,[22],Active

# Source: ChEMBL document CHEMBL4339193, “Phenotypic Screening-Based Identification of 3,4-Disubstituted Piperidine Derivatives as Macrophage M2 Polarization Modulators: An Opportunity for Treating Multiple Sclerosis” (J Med Chem, 2019)
